Assay results as given in ChEMBL document CHEMBL4028873, “The Discovery of a Dual TTK Protein Kinase/CDC2-Like Kinase (CLK2) Inhibitor for the Treatment of Triple Negative Breast Cancer Initiated from a Phenotypic Screen” (J Med Chem, 2017).
Active and inactive are the calls of the source. No cut-off for these calls is given here.

How the values were obtained:
[1] = target: Dual specificity tyrosine-phosphorylation-regulated kinase 1B (Homo sapiens, UniProt Q9Y463); assay: Inhibition of full length human recombinant GST-tagged DYRK1B expressed in baculovirus by Z'-LYTE assay
[2] = target: T1, c-Jun N-terminal kinase, JNK (Homo sapiens, UniProt P45983+P53779+P45984); assay: Inhibition of JNK1/JNK2/JNK3 in human HCT116 cell lysate after 1 hr by LC-MS/MS analysis relative to control
[3] = target: T1, c-Jun N-terminal kinase, JNK; assay: Binding affinity to JNK1/JNK2/JNK3 in human HCT116 cell lysate at 3 uM after 1 hr by LC-MS/MS analysis
Outline: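 ActivX KiNative cellular kinase profiling. HCT-116 cells were grown in RPMI-1640 with 10% FBS and exposed to compound at 3 μM for 1 h, with DMSO-only controls. Cells were then washed with ice-cold PBS, scraped, pelleted and stored at −80 °C. Kinase binding was reported as percent occupancy relative to the untreated controls.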

[4] = test system: MDA-MB-231; assay: Antiproliferative activity against human MDA-MB-231 cells after 3 days by CellTiter-Glo assay; type: functional, cell-based
Outline: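 Cell lines kept in vendor-recommended growth media; 3-day compound exposure, then CellTiter-Glo luminescence read. Percent inhibition per concentration normalized to DMSO control, triplicate wells.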

[5] = test system: Mus musculus; assay: Toxicity in SCID mouse xenografted with human CAL51 cells assessed as loss in body weight at 20 mg/kg, iv administered every 7 days for 16 days relative to control; type: organism-based; settings: in vivo
[6] = test system: Mus musculus; assay: Toxicity in SCID mouse xenografted with human CAL51 cells assessed as loss in body weight at 20 mg/kg, iv administered every 3 days for 16 days relative to control; type: organism-based; settings: in vivo
[7] = test system: CAL-51; assay: Antiproliferative activity against human CAL51 cells xenografted in SCID mouse assessed as tumor growth inhibition at 20 mg/kg, iv administered every 7 days for 16 days relative to control; type: functional; settings: CAL-51, iv, read-out: TGI
Outline: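 Mice bearing tumors of about 125 mm3 randomized (n = 8−10/group) and given compound intravenously at the listed doses and schedules. Tumors measured twice weekly by digital caliper on long and short axes; volume = width² × length/2.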

[8] = target: Voltage-gated inwardly rectifying potassium channel KCNH2 (Homo sapiens, UniProt Q12809); assay: Inhibition of human ERG
[9] = target: Dual specificity protein kinase CLK2 (Homo sapiens) (UniProt P49760); settings: 3 uM
[10] = target: Dual specificity protein kinase CLK1 (Homo sapiens) (UniProt P49759); settings: 3 uM
Chain of Dual specificity protein kinase CLK1 (Homo sapiens) (P49759 whole entry, looked up): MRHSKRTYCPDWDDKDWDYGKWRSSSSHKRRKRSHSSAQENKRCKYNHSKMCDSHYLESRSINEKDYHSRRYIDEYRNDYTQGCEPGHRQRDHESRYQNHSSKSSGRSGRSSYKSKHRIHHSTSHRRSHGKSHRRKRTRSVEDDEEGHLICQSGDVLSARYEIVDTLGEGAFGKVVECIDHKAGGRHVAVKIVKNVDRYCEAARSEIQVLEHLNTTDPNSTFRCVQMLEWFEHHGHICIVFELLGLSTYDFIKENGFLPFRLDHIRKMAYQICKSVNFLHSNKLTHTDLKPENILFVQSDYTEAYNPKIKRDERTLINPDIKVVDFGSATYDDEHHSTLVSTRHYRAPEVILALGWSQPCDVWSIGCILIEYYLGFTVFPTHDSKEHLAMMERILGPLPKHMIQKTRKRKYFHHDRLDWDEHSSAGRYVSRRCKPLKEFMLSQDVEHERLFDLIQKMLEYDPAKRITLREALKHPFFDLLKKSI

Chain of Voltage-gated inwardly rectifying potassium channel KCNH2 (Q12809 whole entry): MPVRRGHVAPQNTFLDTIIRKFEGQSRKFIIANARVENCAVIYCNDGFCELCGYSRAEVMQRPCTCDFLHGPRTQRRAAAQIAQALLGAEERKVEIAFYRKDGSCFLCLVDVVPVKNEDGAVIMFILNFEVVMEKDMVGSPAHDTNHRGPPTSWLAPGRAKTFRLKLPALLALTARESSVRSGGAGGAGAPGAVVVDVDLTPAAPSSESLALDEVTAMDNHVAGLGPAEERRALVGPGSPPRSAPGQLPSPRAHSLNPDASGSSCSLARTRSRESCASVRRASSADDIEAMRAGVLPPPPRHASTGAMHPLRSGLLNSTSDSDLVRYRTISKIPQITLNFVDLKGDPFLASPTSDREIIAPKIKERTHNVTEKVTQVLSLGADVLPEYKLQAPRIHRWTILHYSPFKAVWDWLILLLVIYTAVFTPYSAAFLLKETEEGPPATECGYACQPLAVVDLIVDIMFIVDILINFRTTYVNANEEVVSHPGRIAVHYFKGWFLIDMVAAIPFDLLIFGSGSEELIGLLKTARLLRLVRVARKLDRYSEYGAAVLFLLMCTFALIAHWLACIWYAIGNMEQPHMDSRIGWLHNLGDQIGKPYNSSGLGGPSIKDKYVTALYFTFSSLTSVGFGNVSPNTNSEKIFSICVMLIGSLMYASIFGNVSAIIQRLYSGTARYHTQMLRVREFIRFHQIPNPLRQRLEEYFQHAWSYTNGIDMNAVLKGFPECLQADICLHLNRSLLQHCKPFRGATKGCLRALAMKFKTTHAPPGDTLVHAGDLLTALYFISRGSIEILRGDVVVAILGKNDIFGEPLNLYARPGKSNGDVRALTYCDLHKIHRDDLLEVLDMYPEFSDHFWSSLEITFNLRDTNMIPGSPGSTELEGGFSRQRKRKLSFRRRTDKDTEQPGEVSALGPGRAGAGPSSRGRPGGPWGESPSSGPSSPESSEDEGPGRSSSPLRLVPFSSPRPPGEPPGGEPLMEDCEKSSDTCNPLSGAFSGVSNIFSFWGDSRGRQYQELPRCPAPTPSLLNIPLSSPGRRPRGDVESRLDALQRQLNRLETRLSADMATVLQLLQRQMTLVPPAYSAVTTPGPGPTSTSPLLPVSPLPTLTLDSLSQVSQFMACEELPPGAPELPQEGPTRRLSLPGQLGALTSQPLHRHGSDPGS
Chain of Dual specificity protein kinase CLK2 (Homo sapiens) (P49760 whole entry, looked up): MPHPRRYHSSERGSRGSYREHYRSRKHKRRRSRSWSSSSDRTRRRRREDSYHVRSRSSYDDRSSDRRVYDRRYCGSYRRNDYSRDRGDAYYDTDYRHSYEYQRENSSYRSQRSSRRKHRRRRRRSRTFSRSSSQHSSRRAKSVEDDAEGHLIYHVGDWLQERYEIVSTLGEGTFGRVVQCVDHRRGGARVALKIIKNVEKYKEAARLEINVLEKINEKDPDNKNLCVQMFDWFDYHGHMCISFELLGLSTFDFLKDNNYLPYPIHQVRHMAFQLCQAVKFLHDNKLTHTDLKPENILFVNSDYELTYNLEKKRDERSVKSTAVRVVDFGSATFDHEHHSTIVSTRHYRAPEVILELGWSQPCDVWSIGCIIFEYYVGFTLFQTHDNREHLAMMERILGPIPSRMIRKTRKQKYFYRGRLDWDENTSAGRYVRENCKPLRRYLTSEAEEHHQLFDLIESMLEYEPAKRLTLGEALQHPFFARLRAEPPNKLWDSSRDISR
Chain of Dual specificity tyrosine-phosphorylation-regulated kinase 1B (Q9Y463 whole entry): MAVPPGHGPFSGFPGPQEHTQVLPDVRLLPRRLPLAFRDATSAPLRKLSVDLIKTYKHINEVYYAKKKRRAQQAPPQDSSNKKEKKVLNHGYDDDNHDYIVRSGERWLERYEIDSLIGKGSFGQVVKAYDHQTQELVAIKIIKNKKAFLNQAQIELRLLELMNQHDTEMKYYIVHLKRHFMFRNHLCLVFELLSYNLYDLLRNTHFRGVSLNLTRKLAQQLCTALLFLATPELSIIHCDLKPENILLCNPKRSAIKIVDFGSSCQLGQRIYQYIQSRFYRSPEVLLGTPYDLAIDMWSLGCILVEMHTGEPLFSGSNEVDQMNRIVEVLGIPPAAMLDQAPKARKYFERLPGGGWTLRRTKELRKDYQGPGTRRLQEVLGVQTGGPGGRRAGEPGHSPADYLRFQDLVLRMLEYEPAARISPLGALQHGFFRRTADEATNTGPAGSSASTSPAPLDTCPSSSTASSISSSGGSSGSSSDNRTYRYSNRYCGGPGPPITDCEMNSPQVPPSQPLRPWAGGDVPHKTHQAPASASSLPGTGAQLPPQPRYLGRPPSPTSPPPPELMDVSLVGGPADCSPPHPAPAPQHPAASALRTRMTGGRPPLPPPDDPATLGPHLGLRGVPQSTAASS

`CNC(=O)c1ccc(Nc2nc(OC3CCCC3)c3c(-c4ccc5nc(C)oc5c4)c[nH]c3n2)c(OC)c1` showed an IC50 [1] of 0.157 µM, an IC50 [2] of 0.68 µM and an Activity [3] of over 75%. The Activity [4] was “Active”, the Activity [5] was “Non-Toxic” and the Activity [6] was 17%. For the same molecule, the inhibition in vivo at 20 mg/kg [7] was 70%, the IC50 [8] was over 33 µM and the inhibition [9] was over 80%. It also gave an inhibition [10] of over 80%.
